Source: ChEMBL document CHEMBL1147036, “An NQO1- and PARP-1-mediated cell death pathway induced in non-small-cell lung cancer cells by beta-lapachone” (2007)
The source made the active and inactive calls. The rule behind the calls is not given here.

Key:
A549 [1] = assay: Reversal of induction of NAD+ depletion in NQO1 expressing human A549 cells at 6 uM in presence of 1,2-bis(2-aminophenoxy)ethane-N,N,N',N'-tetraacetic acid acetoxymethyl ester; format: functional, cell-based
Outline: (§1)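 A549 cells pretreated with 5 μM BAPTA-AM or mock, then given 6 μM drug for 1 h; percent NAD+ loss measured as surrogate of PARP-1 hyperactivation, expressed as % of control.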

NCI-H596 [2] = assay: Induction of ATP depletion in NQO1 expressing human H596 cells at 10 uM by luciferase based bioluminescence assay; format: functional, cell-based
Outline: (§2)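 Cells exposed to 10 μM drug, harvested at set times; ATP measured in whole-cell extracts by luciferase bioluminescence. DIC coadded with drug in NQO1 inhibition arms. Means ± SE, three or more experiments in triplicate.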

NCI-H596 [3] = assay: Induction of DNA damage in NQO1 expressing human H596 cells at 10 uM after 2 hrs by alkaline comet tail assay; format: functional, cell-based
Outline: (§3)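 Cells exposed 10 μM drug for 2 h, ± 50 μM DIC; 2 mM H2O2 for 2 h as positive control. Alkaline comet assay, SYBR Green staining, fluorescence microscopy; tail lengths quantified in arbitrary units. Means ± SE from three experiments.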

A549 [4] = assay: Induction of ATP depletion in NQO1 expressing human A549 cells at 10 uM by luciferase based bioluminescence assay; format: functional, cell-based; outline: as §2
A549 [5] = assay: Reversal of induction of DNA damage in human A549 cells in presence of 3-aminobenzamide at 10 uM after 2 hrs; format: functional, cell-based
A549 [6] = assay: Reversal of induction of NAD+ depletion in NQO1 expressing human A549 cells at 10 uM in presence of 40 uM dicoumarol by luciferase based bioluminescence assay; format: functional, cell-based
Outline: (§4)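 10 μM drug ± 40 μM DIC; intracellular NAD+ measured at set times and expressed as % treated/control. Means ± SE of at least three independent experiments, each in duplicate.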

A549 [7] = assay: Induction of PARP1 hyperactivation in NQO1 expressing human A549 cells assessed as PAR accumulation at 10 uM for 10 mins by Western blot; format: functional, cell-based
NCI-H596 [8] = assay: Reversal of induction of PARP1 hyperactivation in NQO1 expressing human H596 cells assessed as PAR accumulation at 10 uM for 10 mins by Western blot; format: functional, cell-based
NCI-H596 [9] = assay: Reversal of PARP1 hyperactivation in NQO1 expressing human H596 cells assessed as PAR formation in presence of 3-aminobenzamide; format: functional, cell-based
Outline: (§5)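 Cells pretreated 2 h with or without 25 mM 3-aminobenzamide, then exposed to drug with or without 3-AB for 20 min; PAR formation read by Western blot.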

NCI-H596 [10] = assay: Reversal of induction of ATP depletion in NQO1 expressing human H596 cells at 10 uM in presence of 40 uM dicoumarol by luciferase based bioluminescence assay; format: functional, cell-based; outline: as §2
NCI-H596 [11] = assay: Induction of NAD+ depletion in NQO1 expressing human H596 cells at 10 uM by luciferase based bioluminescence assay; format: functional, cell-based; outline: as §4
A549 [12] = assay: Induction of NAD+ depletion in NQO1 expressing human A549 cells at 6 uM after 1 hr by luciferase based bioluminescence assay; format: functional; outline: as §1
NCI-H596 [13] = assay: Reversal of induction of NAD+ depletion in NQO1 expressing human H596 cells at 10 uM in presence of 40 uM dicoumarol by luciferase based bioluminescence assay; format: functional, cell-based; outline: as §4
NCI-H596 [14] = assay: Reversal of PAR-polymer formation in NQO1 expressing human H596 cells at 10 uM in presence of 50 uM dicoumarol; format: functional, cell-based
NCI-H596 [15] = assay: Induction of DNA damage in NQO1 deficient human H596 cells at 10 uM after 2 hrs by alkaline comet tail assay; format: functional, cell-based; outline: as §3
NCI-H596 [16] = assay: Induction of DNA damage in NQO1 expressing human H596 cells at 10 uM in presence of dicoumarol after 2 hrs by alkaline comet tail assay; format: functional, cell-based; outline: as §3
A549 [17] = assay: Induction of NAD+ depletion in NQO1 expressing human A549 cells at 10 uM by luciferase based bioluminescence assay; format: functional, cell-based; outline: as §4
A549 [18] = assay: Reversal of induction of ATP depletion in NQO1 expressing human A549 cells at 10 uM in presence of 40 uM dicoumarol by luciferase based bioluminescence assay; format: functional, cell-based; settings: in the assay text read “50 uM dicoumarol” for “40 uM dicoumarol”; outline: as §2
NCI-H596 [19] = assay: Cytotoxicity against NQO1 expressing human H596 cells assessed as long term survival at =>5 uM for 2 hrs; format: functional, cell-based
Outline: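 Isogenic H596 lines (retroviral NQO1 or empty vector, pooled, puromycin 1.0 μg/ml selected) in DMEM/10% FBS, 37°C, 5% CO2. Drug given 2 h, then removed; relative survival from DNA content after 7 days' growth. Confirmed by colony formation; means ± SE of three experiments in triplicate.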

NCI-H596 [20] = assay: Reversal of induction of nucleotide depletion in NQO1 expressing human H596 cells in presence of 3-aminobenzamide by luciferase based bioluminescence assay; format: functional, cell-based
Outline: (§6)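 Cells pretreated 2 h ± 25 mM 3-AB, then drug ± 3-AB; harvested at set times. NAD+ as % treated/control; ATP by luciferase bioluminescence of whole-cell extracts. Means ± SE of three experiments.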

A549 [21] = assay: Reversal of cell death in human A549 cells at 10 uM in presence of 3-aminobenzamide after 2 hrs; format: functional, cell-based
A549 [22] = assay: Induction of DNA damage in NQO1 expressing human A549 cells at 10 uM after 2 hrs by alkaline comet tail assay; format: functional, cell-based; outline: as §3
A549 [23] = assay: Reversal of PARP1 hyperactivation in NQO1 expressing human A549 cells assessed as PAR formation in presence of 3-aminobenzamide; format: functional, cell-based; outline: as §5
A549 [24] = assay: Reversal of cell death in NQO1 expressing human A549 cells at 6 uM in presence of 1,2-bis(2-aminophenoxy)ethane-N,N,N',N'-tetraacetic acid acetoxymethyl ester; format: functional, cell-based
NCI-H596 [25] = assay: Induction of PARP1 hyperactivation in NQO1 expressing human H596 cells assessed as PAR accumulation at 10 uM for 10 mins by Western blot; format: functional, cell-based
NCI-H596 [26] = assay: Induction of oxidative stress in NQO1 expressing human H596 cells assessed as reactive oxygen species generation at 10 uM after 1 hr by flow cytometry; format: functional, cell-based
Outline: (§7)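 Cells given 10 μM drug ± 50 μM DIC; ROS monitored over a time course by conversion of chloromethyl-dichlorodihydrofluorescein diacetate to fluorescent product, read by flow cytometry. 2 mM H2O2 or 10 μM antimycin A for 20 min as positive controls. Means ± SE, three experiments in duplicate.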

A549 [27] = assay: Reversal of PARP1 hyperactivation in NQO1 expressing human A549 cells assessed as PAR formation at 6 uM in presence of 1,2-bis(2-aminophenoxy)ethane-N,N,N',N'-tetraacetic acid acetoxymethyl ester; format: functional, cell-based
Outline: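 A549 cells pretreated with 5 μM BAPTA-AM or mock, then exposed to 6 μM drug for 10 min; lysates probed for PAR by Western blot.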

NCI-H596 [28] = assay: Induction of PARP1 hyperactivation in NQO1 deficient human H596 cells assessed as PAR accumulation at 10 uM for 10 mins by Western blot; format: functional, cell-based
[29] = Cytotoxicity against NQO1 expressing human H596 cells after 2 hrs; format: functional; settings: NCI-H596, 2 h, read-out: LD50 (the source's name)
Outline: (§8)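 Long-term relative survival assay: cells exposed to drug for 2 h (A549 with or without 50 μM dicoumarol), drug removed, then grown 7 days post-treatment in DMEM with 10% FBS at 37°C, 5% CO2. Survival read from DNA content and confirmed by colony-forming ability. LD50 from dose-response; means ± SE, at least three experiments in triplicate. H596 line stably expressing NQO1 via retroviral vector, puromycin-selected.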

A549 [30] = assay: Reversal of induction of cell death in human A549 cells in presence of 3-aminobenzamide at 10 uM after 48 hrs by TUNEL assay; format: functional, cell-based
A549 [31] = assay: Reversal of PAR-polymer formation in NQO1 expressing human A549 cells at 10 uM in presence of 50 uM dicoumarol; format: functional, cell-based
A549 [32] = assay: Induction of oxidative stress in NQO1 expressing human A549 cells assessed as reactive oxygen species generation at 10 uM after 1 hr by flow cytometry; format: functional, cell-based; outline: as §7
A549 [33] = assay: Induction of DNA damage in NQO1 expressing human A549 cells at 10 uM in presence of dicoumarol after 2 hrs by alkaline comet tail assay; format: functional, cell-based; outline: as §3
A549 [34] = assay: Cytotoxicity against NQO1 expressing human A549 cells after 2 hrs; format: functional; settings: A549, 2 h, read-out: LD50 (the source's name); outline: as §8
A549 [35] = assay: Reversal of induction of nucleotide depletion in NQO1 expressing human A549 cells in presence of 3-aminobenzamide by luciferase based bioluminescence assay; format: functional, cell-based; outline: as §6

Q: Which Activity (A549 [1]) does the source give for `CC1(C)CCC2=C(O1)c1ccccc1C(=O)C2=O` [LAPACHONE] here?
A: The Activity was “Active”.

Q: And the Activity (NCI-H596 [2])?
A: The Activity was “Active”.

Q: What about the Activity (NCI-H596 [3]) of the same compound?
A: The Activity was “Active”.

Q: And the Activity (A549 [4])?
A: The Activity was “Active”.

Q: What about the Activity (A549 [5]) of the same compound?
A: Its Activity is “Active”.

Q: And the Activity (A549 [6])?
A: The Activity was “Active”.

Q: What about the Activity (A549 [7]) of the same compound?
A: Its Activity is “Active”.

Q: What about the Activity (NCI-H596 [8]) of the same compound?
A: Its Activity is “Active”.

Q: What about the Activity (NCI-H596 [9]) of the same compound?
A: Its Activity is “Active”.

Q: What about the Activity (NCI-H596 [10]) of the same compound?
A: Its Activity is “Active”.

Q: What about the Activity (NCI-H596 [11]) of the same compound?
A: The Activity was “Active”.

Q: What about the Activity (A549 [12]) of the same compound?
A: Its Activity is 43%.

Q: And the Activity (NCI-H596 [13])?
A: The Activity was “Active”.

Q: What about the Activity (NCI-H596 [14]) of the same compound?
A: The Activity was “Active”.

Q: What about the Activity (NCI-H596 [15]) of the same compound?
A: Its Activity is “inactive”.

Q: What about the Activity (NCI-H596 [16]) of the same compound?
A: Its Activity is “inactive”.

Q: And the Activity (A549 [17])?
A: Its Activity is “Active”.

Q: What about the Activity (A549 [18]) of the same compound?
A: The Activity was “Active”.

Q: What about the Activity (NCI-H596 [19]) of the same compound?
A: The Activity was “Active”.

Q: What about the Activity (NCI-H596 [20]) of the same compound?
A: Its Activity is “Active”.

Q: And the Activity (A549 [21])?
A: Its Activity is “Active”.

Q: What about the Activity (A549 [22]) of the same compound?
A: Its Activity is “Active”.

Q: And the Activity (A549 [23])?
A: Its Activity is “Active”.

Q: What about the Activity (A549 [24]) of the same compound?
A: The Activity was “Active”.

Q: And the Activity (NCI-H596 [25])?
A: Its Activity is “Active”.

Q: And the Activity (NCI-H596 [26])?
A: The Activity was “Active”.

Q: And the Activity (A549 [27])?
A: The Activity was “Active”.

Q: What about the Activity (NCI-H596 [28]) of the same compound?
A: Its Activity is “inactive”.

Q: And the CC50 [29]?
A: Its CC50 is 4 µM.

Q: What about the Activity (A549 [30]) of the same compound?
A: Its Activity is “Active”.

Q: What about the Activity (A549 [31]) of the same compound?
A: The Activity was “Active”.

Q: What about the Activity (A549 [32]) of the same compound?
A: The Activity was “Active”.

Q: And the Activity (A549 [33])?
A: Its Activity is “inactive”.

Q: What about the CC50 (A549 [34]) of the same compound?
A: The CC50 was 2.5 µM.

Q: What about the Activity (A549 [35]) of the same compound?
A: The Activity was “Active”.
